Activity calls are given as the source filed them. The calls are words filed in the database; no cut-off is given here.

Experiment [1] has as its system HeLa. The experiment in a line: Cytotoxicity against human HeLa cells after 48 hrs by MTT assay. Format: functional, cell-based. The method in brief: (§1)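 A549, HeLa and MCF7 cells were grown in DMEM with 10% FBS, and DU145 in MEM with non-essential amino acids, pyruvate, insulin and 10% FBS. Cells were plated 24 h before dosing, then exposed continuously for 48 h at 1, 10, 25 and 100 µM in triplicate wells. MTT was added for 60 min, dissolved in DMSO and read at 560 nm. IC50 was taken from dose-response curves against control, as mean ± SD of three independent experiments.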

The target of the next experiment is Tubulin (Bos taurus) (UniProt Q6B856+Q862L2+Q862F3). The conditions noted are these: at 10 µM.
The test system of another experiment is DU-145. The experiment in a line: Cytotoxicity against human DU145 cells after 48 hrs by MTT assay. The format is functional, cell-based. The conditions noted are these: DU-145, 48 h. The method in brief:
as §1

Experiment [2] deals with HeLa. The experiment in a line: Cell cycle arrest in human HeLa cells assessed as disruption of microtubule organization at 10 uM after 24 hrs by DAPI staining-based immunohistochemistry relative to control. Format: functional. The method, boiled down: (§2)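 HeLa cells were grown on coverslips and treated 24 h at 10 µM. They were fixed in 3.5% formaldehyde/PBS pH 7.4 for 10 min, permeabilized with 0.5% Triton X-100/0.05% Tween-20 and blocked in 2% BSA. Staining used anti-tubulin (1:200, 4 h, room temperature) then FITC anti-mouse (1:500, 1 h). Cells were mounted with DAPI and imaged by confocal microscopy.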

The next experiment concerns MCF7. The experiment in a line: Cytotoxicity against human MCF7 cells after 48 hrs by MTT assay. Format: functional, cell-based. The conditions noted are these: MCF7, 48 h. The method, boiled down:
as §1

The test system of experiment [3] is HeLa. The experiment in a line: Cell cycle arrest in human HeLa cells assessed as planar arrangement of chromosomes with distinct microtubule organization centres at 10 uM after 24 hrs by DAPI staining-based immunohistochemistry relative to control. The format is functional. The method in brief:
as §2

The target of a further experiment is Tubulin (Bos taurus, UniProt Q6B856+Q862L2+Q862F3). The experiment in a line: Inhibition of bovine brain tubulin polymerization measured for 1 hr by fluorescence assay.
In experiment [4] the test system is HeLa. The experiment in a line: Cell cycle arrest at G2/M phase in human HeLa cells assessed as increase in cyclin B1 expression at 10 uM after 24 hrs by immunoblot analysis relative to control. The format is functional, cell-based.
For experiment [5], the system named is HeLa. The experiment in a line: Cell cycle arrest at G2/M phase in human HeLa cells assessed as reduction in polymerized form of tubulin at 10 uM after 24 hrs by immunoblot analysis relative to control. Format: functional, cell-based. The method in brief: (§3)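 HeLa cells seeded at 1×10^5 per well in complete growth medium and treated 24 h (test compounds 10 µM; nocodazole 2 µM as positive control; DMSO controls). Soluble tubulin was taken by 3 min permeabilization at 30 °C in PIPES-KOH pH 6.8/0.2% Triton X-100/glycerol buffer, and insoluble pellet fraction in Laemmli buffer. Equal volumes were run on SDS-10% PAGE and probed with mouse anti-α-tubulin, with HRP secondary and ECL detection.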

The subject of another experiment is A549. The experiment in a line: Cytotoxicity against human A549 cells after 48 hrs by MTT assay. Format: functional, cell-based. The note with it: A549, 48 h. The method, boiled down: as §1
The test system of experiment [6] is HeLa. The experiment in a line: Cell cycle arrest in human HeLa cells assessed as accumulation at G2/M phase at 10 uM after 24 hrs by FACS analysis (reference value: 26.75%). The format is functional.
Experiment [7] has as its system HeLa. The experiment in a line: Cell cycle arrest at G2/M phase in human HeLa cells assessed as increase in soluble form of tubulin at 10 uM after 24 hrs by immunoblot analysis relative to control. Format: functional, cell-based. The method in brief: as §3
Experiment [8] has as its system HeLa. The experiment in a line: Cell cycle arrest at G2/M phase in human HeLa cells assessed as soluble form of tubulin at 2 uM after 24 hrs by immunoblot analysis relative to control. Format: functional, cell-based. The method in brief: as §3
The subject of experiment [9] is HeLa. The experiment in a line: Cell cycle arrest at G2/M phase in human HeLa cells assessed as increase in cyclin B1 expression at 2 uM after 24 hrs by immunoblot analysis relative to control. The format is functional, cell-based.

On to `COc1cc(C2=NOC(COCc3cn(Cc4cc(-c5ccc(C)cc5)cnc4Cl)nn3)C2)cc(OC)c1OC` (stereo unspecified), for which the half-maximal inhibitory concentration (IC50) was 9.7 µM in the experiment on HeLa [1]; 13.1 µM in the experiment on DU-145; 12.9 µM with MCF7; 8.1 µM at Tubulin; 11.5 µM in the experiment on A549. Further, at Tubulin (Bos taurus), the inhibition was 69%. Moreover, the outcome with HeLa [2], in the experiment on HeLa [3], in the experiment on HeLa [4], in the experiment with HeLa [5] and in the experiment on HeLa [7] was Active. In the experiment on HeLa [6], the Activity is given as 78.85%.
As for `COc1cc(COCc2cn(Cc3cc(-c4ccccc4)cnc3N3CCSCC3)nn2)cc(OC)c1OC`, the IC50 in the experiment with HeLa [1] stood at 31.5 µM; in the experiment with DU-145, 48.9 µM; in the experiment with MCF7, 59 µM; in the experiment with A549, 45.2 µM. For the same compound, at Tubulin (Bos taurus), the inhibition turned out to be 39%.
For `COc1cc(-c2cc(COCc3cn(Cc4cc(-c5ccc(C)cc5)cnc4Cl)nn3)on2)cc(OC)c1OC`, in that order: 35.3 µM, 37.3 µM, 58.4 µM, 30.6 µM and 59%.
For `COc1cc(-c2cc(COCc3cn(Cc4cc(-c5ccc(F)cc5)cnc4Cl)nn3)on2)cc(OC)c1OC` the same measures were 37.3 µM, 31.9 µM, 76.4 µM, 40.6 µM and 46%.
For `COc1cc(C2=NOC(COCc3cn(Cc4cc(-c5ccc(C)cc5)cnc4N4CCSCC4)nn3)C2)cc(OC)c1OC` (stereo unspecified), in that order: 39.2 µM, 87.3 µM, 71.1 µM, 43.2 µM and 22%.
`COc1cc(C2=NOC(COCc3cn(Cc4cc(-c5ccccc5)cnc4N4CCOCC4)nn3)C2)cc(OC)c1OC` (stereo unspecified): the IC50 was 42.6 µM in the experiment with HeLa [1], 44.8 µM in the experiment on DU-145, 68.8 µM with MCF7 and 39.2 µM in the experiment with A549. This compound also came in with an inhibition at Tubulin (Bos taurus) of 46%.
For `COc1cc(-c2cc(COCc3cn(Cc4cc(-c5ccccc5)cnc4N4CCSCC4)nn3)on2)cc(OC)c1OC` the same measures were 175 µM, 210 µM, 213 µM, 52.6 µM and 11%.
For `COc1cc(COCc2cn(Cc3cc(-c4ccc(C)cc4)cnc3Cl)nn2)cc(OC)c1OC`, in that order: 28.6 µM, 37 µM, 146 µM, 150 µM and 35%.
For `COc1cc(COCc2cn(Cc3cc(-c4ccc(C)cc4)cnc3N3CCSCC3)nn2)cc(OC)c1OC` the same measures were 352 µM, 41.9 µM, 67.8 µM, 33.9 µM and 21%.
Take `COc1cc(-c2cc(COCc3cn(Cc4cc(-c5ccc(C)cc5)cnc4N4CCOCC4)nn3)on2)cc(OC)c1OC`: the IC50 was found to be 36.1 µM in the experiment with HeLa [1], 52.1 µM in the experiment on DU-145, 73.4 µM with MCF7 and 45.3 µM in the experiment with A549. The compound also yielded an inhibition against Tubulin (Bos taurus) of 64%.
`COC(=O)Nc1nc2cc(C(=O)c3cccs3)ccc2[nH]1`: the result in the experiment with HeLa [8] and in the experiment on HeLa [9] was Active.
With `COc1cc(C2=NOC(COCc3cn(Cc4cc(-c5ccc(F)cc5)cnc4Cl)nn3)C2)cc(OC)c1OC` (stereo unspecified), the IC50 was found to be 27.2 µM in the experiment on HeLa [1], 32.8 µM in the experiment with DU-145, 45.7 µM in the experiment with MCF7 and 25.2 µM with A549. This compound had an inhibition against Tubulin (Bos taurus) of 51%.
For `COc1cc(-c2cc(COCc3cn(Cc4cc(-c5ccccc5)cnc4Cl)nn3)on2)cc(OC)c1OC`, in that order: 43.1 µM, 78.5 µM, 68.5 µM, 112 µM and 16%.
As for `COc1cc(C2=NOC(COCc3cn(Cc4cc(-c5ccccc5)cnc4Cl)nn3)C2)cc(OC)c1OC` (stereo unspecified), the half-maximal inhibitory concentration (IC50) in the experiment on HeLa [1] turned out to be 7.3 µM; with DU-145, 11.4 µM; in the experiment on MCF7, 14.6 µM; at Tubulin, 6.8 µM; in the experiment with A549 it was 8.6 µM. This compound showed an inhibition against Tubulin (Bos taurus) of 72%. The result in the experiment on HeLa [2], in the experiment on HeLa [3], in the experiment on HeLa [4], in the experiment with HeLa [5] and in the experiment with HeLa [7] was Active. In the experiment with HeLa [6], the Activity was found to be 87.79%.
On to `COc1cc(-c2cc(COCc3cn(Cc4cc(-c5ccc(C)cc5)cnc4N4CCSCC4)nn3)on2)cc(OC)c1OC`, for which the IC50 with HeLa [1] amounted to 52.6 µM; in the experiment with DU-145, 94.3 µM; with MCF7 it was 64.8 µM; in the experiment on A549 it was 61 µM. This compound also displayed an inhibition on Tubulin (Bos taurus) of 15%.
Regarding `COc1cc(-c2cc(COCc3cn(Cc4cc(C)cnc4N4CCOCC4)nn3)on2)cc(OC)c1OC`, the IC50 was 128 µM in the experiment with HeLa [1], 54.7 µM in the experiment on DU-145, 195 µM with MCF7 and 39.5 µM in the experiment on A549. This compound gave an inhibition at Tubulin (Bos taurus) of 19%.
For `COc1cc(COCc2cn(Cc3cc(C)cnc3N3CCOCC3)nn2)cc(OC)c1OC`, in that order: 35.6 µM, 66.7 µM, 48.5 µM, 64.9 µM and 45%.
For `COc1cc(-c2cc(COCc3cn(Cc4cc(C)cnc4Cl)nn3)on2)cc(OC)c1OC` the same measures were 57.7 µM, 39.8 µM, 194 µM, 256 µM and 22%.

Source of the values: ChEMBL document CHEMBL3397031, “Synthesis and structure-activity relationships of pyridinyl-1H-1,2,3-triazolyldihydroisoxazoles as potent inhibitors of tubulin polymerization” (Eur J Med Chem, 2015).
